The source of these data is ChEMBL document CHEMBL5034042 (ACS Med Chem Lett, 2022).

The Emax is the size of the effect at its maximum, as opposed to the concentration needed. The EC50 is the concentration giving half of the maximal effect.

Experiment [1] concerns the target T1, Trace amine-associated receptor 1 (Homo sapiens) (UniProt Q96RJ0).
T1 sequence (whole entry): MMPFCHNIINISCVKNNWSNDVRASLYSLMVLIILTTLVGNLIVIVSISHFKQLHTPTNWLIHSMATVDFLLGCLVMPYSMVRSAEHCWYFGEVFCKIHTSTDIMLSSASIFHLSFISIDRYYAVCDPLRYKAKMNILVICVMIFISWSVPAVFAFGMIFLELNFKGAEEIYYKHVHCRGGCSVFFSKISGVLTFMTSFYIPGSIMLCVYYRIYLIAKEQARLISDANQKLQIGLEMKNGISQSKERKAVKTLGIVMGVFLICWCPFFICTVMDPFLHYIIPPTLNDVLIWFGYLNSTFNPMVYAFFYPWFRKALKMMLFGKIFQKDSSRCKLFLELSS
Put plainly: Agonist activity at recombinant human TAAR1 expressed in CHO-K1 cells assessed as maximal increase in intracellular cAMP incubated for 30 mins by HTRF analysis relative to control. In kind it is functional, cell-based. The settings on record: filed as agonist. In a few lines: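 Maximal response (Emax) is expressed relative to a p-tyramine control applied to each plate. Values were run in triplicate under identical conditions in a single study and are reported as mean ± SEM (n = 3).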
A general note: In TR-FRET formats the signal depends on donor and acceptor labels being close together.

Experiment [2] deals with T2, Trace amine-associated receptor 1 (Homo sapiens, UniProt Q96RJ0).
T2 sequence (Q96RJ0 whole entry): T1 sequence (whole entry)
Put plainly: Agonist activity at recombinant human TAAR1 expressed in CHO-K1 cells assessed as increase in intracellular cAMP incubated for 30 mins by HTRF analysis. The experiment is classed as functional, cell-based. In a few lines:
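Human TAAR1 agonism was measured in a single study under identical conditions.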

On to `NCCc1c[nH]c2ccc(O)cc12` [SEROTONIN], for which the maximum response (Emax) in experiment [1] amounted to 75%. Moreover, the EC50 in experiment [2] is 35100 nM.
For `NCCc1ccc(Oc2ccc(O)cc2)c(I)c1` the same measures were 105% and 225 nM.
As to `NCCc1cccs1`, the Emax in experiment [1] came out at 113%. In experiment [2], the EC50 was 8.3 nM.
`NCCc1ccc(O)c(O)c1`: the Emax in experiment [1] came to 97%.
In the case of `CNCC1OCCCc2ccsc21` (racemic), the maximum response (Emax) in experiment [1] was 113%. Also, the EC50 in experiment [2] came to 321 nM.
The matching figures for `NCC(O)c1ccc(O)c(O)c1` (configuration not stated): 99% and 12200 nM.
The matching figures for `c1cc2c(s1)[C@H](CN1CCCC1)OCC2`: 113% and 7200 nM.
In the case of `NCC1OCCCc2ccsc21` (racemic), the Emax in experiment [1] is 111%. Besides, in experiment [2], the EC50 was 65 nM.
`NC[C@@H](O)c1ccc(O)cc1`: the Emax in experiment [1] was 108%. For the same compound, in experiment [2], the EC50 came to 4110 nM.
In the case of `CNC[C@@H]1OCCc2sccc21`, the Emax in experiment [1] is 110%. In addition, the EC50 in experiment [2] was determined as 113 nM.
As to `NCC[C@@H]1OCCc2ccsc21`, the Emax in experiment [1] worked out at 105%. Moreover, in experiment [2], the EC50 came out at 233 nM.
Take `NC[C@@H]1OCCc2ccsc21`: the maximal effect (Emax) in experiment [1] is 110%. For the same compound, the EC50 in experiment [2] is 3.5 nM.
With `NCCc1ccccc1` [PHENETHYLAMINE], the maximal response (Emax) in experiment [1] turned out to be 111%. For the same compound, the concentration giving a half-maximal response (EC50) in experiment [2] came out at 15 nM.
With `NCCc1cccc(O)c1`, the maximal response (Emax) in experiment [1] stood at 109%. Further, in experiment [2], the EC50 was 339 nM.
Take `CNC[C@H](O)c1ccc(O)cc1`: the maximal response (Emax) in experiment [1] was determined as 113%. In experiment [2], the 50% effective concentration (EC50) came to 4730 nM.
As to `NC[C@H](O)c1ccc(O)cc1`, the maximal effect (Emax) in experiment [1] was 116%. In experiment [2], the EC50 is 1570 nM.
On to `COc1cc(CCN)ccc1O`, for which the maximal response (Emax) in experiment [1] stood at 101%. Also, the concentration for a half-maximal effect (EC50) in experiment [2] is 308 nM.
As to `NCCc1ccsc1`, in experiment [1], the Emax is 112%. In experiment [2], the EC50 came out at 25 nM.
For `NCCc1c[nH]c2ccccc12` [TRYPTAMINE] the same measures were 102% and 2210 nM.
The matching figures for `CN(C)C[C@@H]1OCCc2ccsc21`: 112% and 203 nM.
As to `CNC[C@]1(C)OCCc2ccsc21`, the maximum response (Emax) in experiment [1] is 95%. The EC50 in experiment [2] is 45700 nM.
Turning to `CNCC1OCCc2cscc21` (configuration not stated), the Emax in experiment [1] was found to be 112%. In experiment [2], the concentration giving a half-maximal response (EC50) worked out at 290 nM.
As for `NCCc1ccc(O)cc1` [TYRAMINE], the Emax in experiment [1] is 111%. The EC50 in experiment [2] came out at 76 nM.
On to `CNCCc1ccccc1`, for which the Emax in experiment [1] was 111%. Further, the 50% effective concentration (EC50) in experiment [2] was 151 nM.
